Laboratory results published in ChEMBL document CHEMBL1125349 (J Med Chem, 1992).
pEC50: −log10 of the molar value. Non-standard residues stand in square brackets, D forms with d. Residues, ends and D or L forms follow the SMILES beside them. Ava = NCCCCC(=O)O

Columns and labels:
Neuromedin-K receptor = target: T1, Neuromedin-K receptor (Rattus norvegicus, UniProt P16177); experiment: In vitro agonistic activity against tachykinin receptor 3 of everted rat protal vein.; type: functional
T1 sequence (P16177 whole entry): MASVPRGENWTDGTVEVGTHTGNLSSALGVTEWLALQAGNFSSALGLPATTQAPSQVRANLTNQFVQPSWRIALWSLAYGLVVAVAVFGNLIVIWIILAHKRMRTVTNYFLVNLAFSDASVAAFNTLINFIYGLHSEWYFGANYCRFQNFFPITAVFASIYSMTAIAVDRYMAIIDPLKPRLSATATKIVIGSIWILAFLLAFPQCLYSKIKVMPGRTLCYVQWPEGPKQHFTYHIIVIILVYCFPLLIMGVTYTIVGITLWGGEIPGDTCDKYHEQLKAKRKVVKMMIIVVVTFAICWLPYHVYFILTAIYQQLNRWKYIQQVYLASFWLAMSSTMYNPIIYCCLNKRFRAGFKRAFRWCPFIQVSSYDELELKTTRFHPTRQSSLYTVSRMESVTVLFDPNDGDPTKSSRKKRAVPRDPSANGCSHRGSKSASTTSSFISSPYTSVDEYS
Summary of the method: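 Everted isolated portal vein segments from male AH/A rats, 3-mL baths at 37 °C, 0.5 g resting tension, modified Krebs-Henseleit medium, isotonic contractions. […] Equipotent molar ratios were calculated and related to the reference agonist's mean EC50.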

Substance-K receptor = target: T2, Substance-K receptor (Rattus norvegicus, UniProt P16610); experiment: In vitro agonistic activity against tachykinin receptor 2 of rat colon muscularis mucosae.; type: functional
T2 sequence (P16610 whole entry): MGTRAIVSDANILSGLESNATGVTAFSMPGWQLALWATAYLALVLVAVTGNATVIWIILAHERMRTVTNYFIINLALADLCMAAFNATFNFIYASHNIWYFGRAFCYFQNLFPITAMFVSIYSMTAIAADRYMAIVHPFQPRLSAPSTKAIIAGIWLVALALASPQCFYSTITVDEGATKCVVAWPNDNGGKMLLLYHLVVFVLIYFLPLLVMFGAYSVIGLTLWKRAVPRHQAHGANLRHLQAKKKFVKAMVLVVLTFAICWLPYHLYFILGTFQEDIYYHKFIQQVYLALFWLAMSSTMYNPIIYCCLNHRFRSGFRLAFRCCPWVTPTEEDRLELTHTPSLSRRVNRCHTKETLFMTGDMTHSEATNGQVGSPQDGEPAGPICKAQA
Summary of the method: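 Colon muscularis mucosae from male AH/A rats (250-350 g), 3-mL baths, 0.5 g resting tension, 35 °C, with atropine, mepyramine, methysergide and indomethacin (1 µM each). Isotonic contraction was recorded.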

Substance-P receptor = Substance-P receptor (Cavia porcellus, UniProt P30547); experiment: In vitro agonistic activity against tachykinin receptor 1 of guinea pig ileum longitudinal smooth muscle.; type: functional, tissue-based
Chain of Substance-P receptor (P30547 whole entry): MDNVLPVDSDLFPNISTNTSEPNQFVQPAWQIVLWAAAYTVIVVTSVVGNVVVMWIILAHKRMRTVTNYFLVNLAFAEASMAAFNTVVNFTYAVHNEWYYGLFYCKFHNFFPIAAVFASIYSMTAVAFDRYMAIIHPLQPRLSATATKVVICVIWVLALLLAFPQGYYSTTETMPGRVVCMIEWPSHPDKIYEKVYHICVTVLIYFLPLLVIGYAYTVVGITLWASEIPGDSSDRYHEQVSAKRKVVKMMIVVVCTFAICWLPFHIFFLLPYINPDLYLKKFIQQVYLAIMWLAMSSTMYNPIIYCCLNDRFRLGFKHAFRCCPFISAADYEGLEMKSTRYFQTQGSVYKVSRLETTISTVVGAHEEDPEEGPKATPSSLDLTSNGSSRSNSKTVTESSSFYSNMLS

Row | Compound | pEC50 (Neuromedin-K receptor) | pEC50 (Substance-K receptor) | pEC50 (Substance-P receptor)
1 | CSCC[C@H](NC(=O)[C@H](CC(C)C)N1C[C@H]2CCN(C(=O)[C@H](Cc3ccccc3)NC(=O)[C@H](Cc3ccccc3)NC(=O)CCCCN)[C@H]2C1=O)C(N)=O | < 4.74 | 7.82 | 6.26
2 | H-KDSFFGLM-NH2 | 6.07 | 7.48 | 7.35
3 | CSCC[C@H](NC(=O)[C@H](CC(C)C)NC(=O)CNC(=O)[C@H](Cc1ccccc1)NC(=O)[C@H](Cc1ccccc1)NC(=O)CCCCN)C(N)=O (H-[Ava]FFGLM-NH2) | 4.95 | 5.92 | 7.42
4 | CSCC[C@H](NC(=O)[C@H](CC(C)C)N1CCC(NC(=O)[C@@H](NC(=O)[C@H](Cc2ccccc2)NC(=O)[C@H](CO)NC(=O)[C@H](CC(=O)O)NC(=O)[C@H](CCCCN)NC(C)=O)C(C)C)C1=O)C(N)=O (stereo not given in full) |  | 8.89 | 7.36
5 | CSCC[C@H](NC(=O)[C@H](CC(C)C)NC(=O)CNC(=O)[C@@H](NC(=O)[C@H](Cc1ccccc1)NC(=O)[C@H](CO)NC(=O)[C@H](CC(=O)O)NC(=O)[C@@H](NC(=O)[C@H](CCCCN)NC(=O)[C@@H](N)Cc1cnc[nH]1)[C@@H](C)O)C(C)C)C(N)=O [NEUROKININ A] | 6.25 |  | 7.86
6 | CSCC[C@H](NC(=O)[C@H](CC(C)C)NC(=O)[C@H]1CCCN1C(=O)[C@H](Cc1ccccc1)NC(=O)[C@H](Cc1ccccc1)NC(=O)CCCCN)C(N)=O | < 4.52 | 7.04 | 6.08
7 | CSCC[C@H](NC(=O)[C@H](CC(C)C)N1CC2CCN(C(=O)[C@H](Cc3ccccc3)NC(=O)[C@H](Cc3ccccc3)NC(=O)[C@H](CO)NC(=O)[C@H](CC(=O)O)NC(=O)[C@@H](N)CCCCN)C2C1=O)C(N)=O (stereo not given in full) | 5.58 | 7.35 | 5.99
8 | CSCC[C@H](NC(=O)[C@H](CC(C)C)N1CCC(NC(=O)[C@H](Cc2ccccc2)NC(=O)[C@H](Cc2ccccc2)NC(=O)CCCCN)C1=O)C(N)=O (stereo not given in full) | 4.97 | 7.21 | 7.07
9 | CSCC[C@H](NC(=O)[C@H](CC(C)C)NC(=O)CNC(=O)[C@@H](NC(=O)[C@H](Cc1ccccc1)NC(=O)[C@H](Cc1ccccc1)NC(=O)[C@H](CC(=O)O)NC(=O)[C@H](Cc1c[nH]cn1)NC(=O)[C@H](CCSC)NC(=O)[C@@H](N)CC(=O)O)C(C)C)C(N)=O [NEUROKININ B] | 8.20 |  | 7.17
10 | CSCC[C@H](NC(=O)[C@H](CC(C)C)NC(=O)CNC(=O)[C@@H](NC(=O)[C@H](Cc1ccccc1)NC(=O)[C@H](CO)NC(=O)[C@H](CC(=O)O)NC(=O)[C@@H](N)CCCCN)C(C)C)C(N)=O | 6.06 | 8.52 | 7.21
11 | CSCC[C@H](NC(=O)[C@H](CC(C)C)N1C[C@@H]2CCN(C(=O)[C@H](Cc3ccccc3)NC(=O)[C@H](Cc3ccccc3)NC(=O)CCCCN)[C@@H]2C1=O)C(N)=O | < 5.09 | 5.92 | 4.42
12 | CSCC[C@H](NC(=O)[C@H](CC(C)C)N1CC2CCN(C(=O)[C@@H](NC(=O)[C@H](Cc3ccccc3)NC(=O)[C@H](CO)NC(=O)[C@H](CC(=O)O)NC(=O)[C@@H](N)CCCCN)C(C)C)C2C1=O)C(N)=O (stereo not given in full) | 5.57 | 7.23 | 5.95
13 | CSCC[C@H](NC(=O)[C@H](CC(C)C)NC(=O)[C@@H]1CCCN1C(=O)[C@H](Cc1ccccc1)NC(=O)[C@H](Cc1ccccc1)NC(=O)CCCCN)C(N)=O | < 5.00 | 4.89 | 7.87
14 | CSCC[C@H](NC(=O)[C@H](CC(C)C)NC(=O)CNC(=O)[C@@H](NC(=O)[C@H](Cc1ccccc1)NC(=O)CCCCN)C(C)C)C(N)=O (H-[Ava]FVGLM-NH2) |  | 7.03 | 7.07
15 | CSCC[C@H](NC(=O)[C@H](CC(C)C)NC(=O)CNC(=O)[C@H](Cc1ccccc1)NC(=O)[C@H](Cc1ccccc1)NC(=O)[C@H](CCC(N)=O)NC(=O)[C@H](CCC(N)=O)NC(=O)[C@@H]1CCCN1C(=O)[C@H](CCCCN)NC(=O)[C@@H]1CCCN1C(=O)[C@@H](N)CCCN=C(N)N)C(N)=O [SUBSTANCE P] | 5.12 |  | 
16 | CSCC[C@H](NC(=O)[C@@H](CC(C)C)N1C[C@@H]2CCN(C(=O)[C@H](Cc3ccccc3)NC(=O)[C@H](Cc3ccccc3)NC(=O)CCCCN)[C@@H]2C1=O)C(N)=O | < 4.52 | 6.25 | 5.43
17 | CSCC[C@H](NC(=O)[C@H](CC(C)C)N1CC[C@]2(CCCN2C(=O)[C@H](Cc2ccccc2)NC(=O)[C@H](Cc2ccccc2)NC(=O)CCCCN)C1=O)C(N)=O |  | 5.86 | 6.51
18 | CSCC[C@H](NC(=O)[C@@H](CC(C)C)N1C[C@H]2CCN(C(=O)[C@H](Cc3ccccc3)NC(=O)[C@H](Cc3ccccc3)NC(=O)CCCCN)[C@H]2C1=O)C(N)=O | < 4.33 | 5.68 | 5.28
19 | CSCC[C@H](NC(=O)[C@H](CC(C)C)N1CC[C@@H](NC(=O)[C@@H](NC(=O)[C@H](Cc2ccccc2)NC(=O)[C@H](CO)NC(=O)[C@H](CC(=O)O)NC(=O)[C@@H](N)CCCCN)C(C)C)C1=O)C(N)=O | 5.93 | 8.43 | 5.37
